These results are taken from publication PMC4084622 (Journal of Medicinal Chemistry, 2014).

Structures are written as SMILES. In brackets after ≈: the same amount, converted by molar mass. Like-named read-outs stand apart in the source and are kept apart here.

Assay [1] deals with M. tuberculosis. Put plainly: microbe, parasite or virus in culture. The format is cell-based, Mycobacterium tuberculosis. The following applies: Mycobacterium tuberculosis.
Assay [2] has as its system S. aureus (MRSA USA300 strain). Briefly: microbe, parasite or virus in culture. The format is cell-based. The following applies: Staphylococcus aureus, MRSA|USA300, read-out: Sa MIC, MRSA USA300 strain.
The next assay concerns B. subtilis. Briefly: microbe, parasite or virus in culture. The class given is cell-based. Particulars: Bacillus subtilis, read-out: Bs IC50.
In the next assay the test system is E. coli. Put plainly: microbe, parasite or virus in culture. The class given is cell-based. Particulars: Escherichia coli, read-out: Ec IC50.
For another assay, the system named is S. cerevisiae. Briefly: microbe, parasite or virus in culture. The format is cell-based, Saccharomyces cerevisiae.
Another assay relates to C. albicans. Put plainly: microbe, parasite or virus in culture. The format is cell-based. The following applies: Candida albicans, read-out: Ca IC50.
The test system of the next assay is MCF-7. Put plainly: cells. The following applies: Homo sapiens, MCF7, read-out: MCF-7 IC50. The class given is cell-based.
Assay [3] addresses M. tuberculosis cis-farnesyl diphosphate synthase (Rv1086) (Mycobacterium tuberculosis, UniProt P9WFF5). Briefly: cis-farnesyl diphosphate synthase inhibition. The class given is biochemical.
Assay [4] concerns the target M. tuberculosis cis-decaprenyl diphosphate synthase (Rv2361) (Mycobacterium tuberculosis, UniProt P9WFF7). Briefly: cis-decaprenyl diphosphate synthase inhibition. The class given is biochemical.
Assay [5] concerns the target P. vivax geranylgeranyl diphosphate synthase (GGPPS) (Plasmodium vivax, UniProt A5K4U6). Briefly: biochemical.
The target in assay [6] is S. aureus undecaprenyl diphosphate synthase (UPPS) (Staphylococcus aureus, UniProt P60477). Put plainly: S. aureus UPPS inhibition. The class given is biochemical.
Sequence of S. aureus undecaprenyl diphosphate synthase (UPPS) (P60477 whole entry): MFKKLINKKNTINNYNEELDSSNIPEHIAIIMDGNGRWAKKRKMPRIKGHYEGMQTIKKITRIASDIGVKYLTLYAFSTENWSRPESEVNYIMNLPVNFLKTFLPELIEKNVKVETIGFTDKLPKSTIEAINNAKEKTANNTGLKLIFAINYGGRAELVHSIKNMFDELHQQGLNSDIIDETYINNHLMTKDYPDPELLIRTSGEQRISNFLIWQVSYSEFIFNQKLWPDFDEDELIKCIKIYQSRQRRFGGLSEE
Assay [7] deals with E. coli undecaprenyl diphosphate synthase (UPPS) (Escherichia coli, UniProt P60472). Put plainly: E. coli UPPS inhibition. The format is biochemical.
Sequence of E. coli undecaprenyl diphosphate synthase (UPPS) (P60472 whole entry): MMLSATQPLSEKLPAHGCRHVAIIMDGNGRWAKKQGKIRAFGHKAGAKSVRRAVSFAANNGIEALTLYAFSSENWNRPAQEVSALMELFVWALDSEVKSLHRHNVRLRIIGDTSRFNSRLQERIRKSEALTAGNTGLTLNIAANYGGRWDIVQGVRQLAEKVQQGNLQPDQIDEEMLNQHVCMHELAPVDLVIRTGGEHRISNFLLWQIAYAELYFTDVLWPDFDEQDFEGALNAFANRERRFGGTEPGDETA
For assay [8], the target named is S. aureus farnesyl diphosphate synthase (FPPS) (Staphylococcus aureus, UniProt Q2FY48). Briefly: biochemical.
Sequence of S. aureus farnesyl diphosphate synthase (FPPS) (Q2FY48 1-293): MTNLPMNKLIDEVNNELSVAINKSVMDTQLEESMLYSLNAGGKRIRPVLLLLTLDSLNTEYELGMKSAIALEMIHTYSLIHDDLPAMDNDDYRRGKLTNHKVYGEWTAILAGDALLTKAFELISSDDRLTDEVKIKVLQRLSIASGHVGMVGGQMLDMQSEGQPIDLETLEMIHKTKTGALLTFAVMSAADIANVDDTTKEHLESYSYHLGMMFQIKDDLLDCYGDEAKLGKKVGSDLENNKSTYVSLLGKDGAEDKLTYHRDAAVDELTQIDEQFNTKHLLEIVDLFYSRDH
The next assay deals with T1, SaCrtM (Staphylococcus aureus, UniProt A9JQL9).
T1 sequence (A9JQL9 1-287): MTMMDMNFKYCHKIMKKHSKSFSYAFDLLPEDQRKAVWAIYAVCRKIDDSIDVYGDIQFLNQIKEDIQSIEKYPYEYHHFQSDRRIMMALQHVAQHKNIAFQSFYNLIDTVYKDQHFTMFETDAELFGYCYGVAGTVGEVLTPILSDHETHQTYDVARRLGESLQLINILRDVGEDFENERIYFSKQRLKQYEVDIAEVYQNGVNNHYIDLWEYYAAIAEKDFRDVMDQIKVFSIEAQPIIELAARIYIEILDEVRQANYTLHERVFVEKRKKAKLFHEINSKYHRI
Briefly: SaCrtM inhibition. The format is biochemical, S. aureus.

The next assay deals with T2, human SQS (Homo sapiens, UniProt P37268).
T2 sequence (P37268 1-417): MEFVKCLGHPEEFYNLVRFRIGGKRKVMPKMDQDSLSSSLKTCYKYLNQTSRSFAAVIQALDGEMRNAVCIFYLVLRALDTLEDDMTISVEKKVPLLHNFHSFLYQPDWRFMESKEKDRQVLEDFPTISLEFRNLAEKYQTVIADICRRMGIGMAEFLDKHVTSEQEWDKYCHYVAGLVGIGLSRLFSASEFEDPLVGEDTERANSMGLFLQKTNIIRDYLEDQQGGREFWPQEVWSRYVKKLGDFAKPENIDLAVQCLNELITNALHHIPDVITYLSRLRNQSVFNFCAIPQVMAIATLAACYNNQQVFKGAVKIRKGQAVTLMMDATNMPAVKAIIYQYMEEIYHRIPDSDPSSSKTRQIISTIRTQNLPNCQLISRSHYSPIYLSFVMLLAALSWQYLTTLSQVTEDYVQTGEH
Briefly: Human SQS inhibition. The class given is biochemical.

The subject of assay [9] is nonreplicating M. tuberculosis (streptomycin-starved 18b). The format is cell-based, Mycobacterium tuberculosis. Particulars: for effect on nonreplicating bacterial activity (CFU): 7 days.
The target of assay [10] is M. smegmatis membrane dehydrogenases (NADH, deamino-NADH, succinate, lactate substrates). Put plainly: Dehydrogenase activities, MTT reduction, M. smegmatis membranes. Particulars: in general (all substrates except malate). The format is biochemical, Mycobacterium smegmatis. For orientation: Formazan colour is commonly taken as a measure of viable cells.
The target in another assay is malate dehydrogenase (Mycolicibacterium smegmatis, UniProt A0QVL2). Briefly: Malate dehydrogenase activity, MTT reduction, M. smegmatis membranes. The class given is biochemical, Mycobacterium smegmatis.
Sequence of malate dehydrogenase (A0QVL2 whole entry): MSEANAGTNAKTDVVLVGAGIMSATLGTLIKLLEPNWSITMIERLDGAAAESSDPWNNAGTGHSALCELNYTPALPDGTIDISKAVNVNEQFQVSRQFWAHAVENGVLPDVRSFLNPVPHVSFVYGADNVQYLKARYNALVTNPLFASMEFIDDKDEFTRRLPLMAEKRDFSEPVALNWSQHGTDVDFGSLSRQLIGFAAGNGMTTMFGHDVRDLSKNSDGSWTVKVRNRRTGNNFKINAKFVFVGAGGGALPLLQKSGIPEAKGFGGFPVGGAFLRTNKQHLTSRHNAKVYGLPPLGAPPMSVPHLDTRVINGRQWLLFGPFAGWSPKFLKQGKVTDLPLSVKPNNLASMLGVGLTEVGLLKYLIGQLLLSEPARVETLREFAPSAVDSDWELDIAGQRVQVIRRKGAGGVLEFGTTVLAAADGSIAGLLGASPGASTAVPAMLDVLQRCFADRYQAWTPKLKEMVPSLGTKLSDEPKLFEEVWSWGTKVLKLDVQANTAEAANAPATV
The test system of the next assay is M. smegmatis cells, ΔpH. The format is cell-based, Mycobacterium smegmatis.
The test system of assay [11] is M. tuberculosis. Particulars: cited from earlier work.
In the next assay the test system is M. smegmatis. Particulars: cited from earlier work.
Assay [12] deals with M. smegmatis cells, ATP synthesis. Put plainly: ATP/ADP determination in M. smegmatis cells. The class given is cell-based, Mycobacterium smegmatis. A digest of the protocol:
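Cells grown 8 h in Middlebrook 7H9-ADC-Tween 80 and diluted to OD600 of 2. Test compounds added at several concentrations, with incubation at 37 °C and 200 rpm. ATP/ADP ratio read with a commercial ADP/ATP ratio kit after 10 and 60 min.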

Where [13] appears, read: read-out: Mt MIC (in parentheses).

Sequence of M. tuberculosis cis-farnesyl diphosphate synthase (Rv1086) (P9WFF5 whole entry): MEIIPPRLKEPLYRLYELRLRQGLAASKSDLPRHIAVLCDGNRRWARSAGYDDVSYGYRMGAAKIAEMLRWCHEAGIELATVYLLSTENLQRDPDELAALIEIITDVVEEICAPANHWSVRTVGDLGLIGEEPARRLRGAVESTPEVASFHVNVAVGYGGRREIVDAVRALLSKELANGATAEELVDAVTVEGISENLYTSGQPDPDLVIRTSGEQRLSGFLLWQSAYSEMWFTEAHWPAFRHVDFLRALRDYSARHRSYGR
Sequence of M. tuberculosis cis-decaprenyl diphosphate synthase (Rv2361) (P9WFF7 whole entry): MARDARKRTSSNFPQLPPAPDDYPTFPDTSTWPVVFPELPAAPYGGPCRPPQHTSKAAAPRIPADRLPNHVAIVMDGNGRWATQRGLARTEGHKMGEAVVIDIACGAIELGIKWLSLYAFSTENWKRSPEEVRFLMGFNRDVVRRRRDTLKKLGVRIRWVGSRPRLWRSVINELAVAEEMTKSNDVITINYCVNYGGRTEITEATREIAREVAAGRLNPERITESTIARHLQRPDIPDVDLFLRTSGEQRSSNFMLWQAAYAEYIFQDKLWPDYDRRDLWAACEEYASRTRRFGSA
Sequence of P. vivax geranylgeranyl diphosphate synthase (GGPPS) (A5K4U6 1-375): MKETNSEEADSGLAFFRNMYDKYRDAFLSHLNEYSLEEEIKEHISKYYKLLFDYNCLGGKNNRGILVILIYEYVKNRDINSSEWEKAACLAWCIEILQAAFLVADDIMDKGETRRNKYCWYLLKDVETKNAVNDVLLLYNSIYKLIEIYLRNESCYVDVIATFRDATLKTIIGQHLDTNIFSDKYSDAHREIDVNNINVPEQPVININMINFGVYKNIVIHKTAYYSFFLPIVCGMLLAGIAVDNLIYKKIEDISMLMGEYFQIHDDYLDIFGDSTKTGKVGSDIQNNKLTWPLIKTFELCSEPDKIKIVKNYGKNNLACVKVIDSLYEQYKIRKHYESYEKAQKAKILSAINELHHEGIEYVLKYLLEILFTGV

In the case of `CC(C)=CCC/C(C)=C/CNCCNC1C2CC3CC(C2)CC1C3` (stereo not drawn) [compound 1, SQ109], the MIC in the assay with M. tuberculosis [1] (read-out: Mt MIC) is 0.1 to 0.2 µg/mL; in the assay with M. tuberculosis [1] (setting [13]), 0.3 to 0.6 µM; in [2], greater than 120 µg/mL. Further, the concentration for half-maximal inhibition (IC50) is 7.6 µg/mL (≈ 23 µM) with B. subtilis; 2.8 µg/mL (≈ 8.47 µM) with E. coli; 3.3 µg/mL (≈ 9.98 µM) with C. albicans; 6 µg/mL (≈ 18.2 µM) in the assay on MCF-7; no less than 50 µM in [3]; no less than 50 µM in assay [4]. For the same molecule, the IC50 was no less than 50 µM in assay [5]; no less than 50 µM in [6]; no less than 50 µM in [7]; no less than 50 µM in [8]; roughly 30 µg/mL (≈ 90.8 µM) in assay [10]; 30.3 µM at malate dehydrogenase. In the assay on S. cerevisiae, the “Sc IC50” value amounted to 1.1 µg/mL. For the same molecule, the activity at SaCrtM and at human SQS was roughly 100 µM each time. Further, the “effect on nonreplicating bacterial activity (CFU)” value is “only a small effect” in assay [9] (1 μg/mL, absence of MK-4); “essentially no effect” in [9] (1 μg/mL, presence of 1 mM MK-4); “small effect” in [9] (10 μg/mL, presence of 1 mM MK-4). The “reduction of cell activity (CFU)” value in assay [9] (10 μg/mL, 7 days exposure, absence of MK-4) is recorded as roughly 4 log units. In addition, the “effect on pH gradient (ΔpH)” value in the assay with M. smegmatis cells, ΔpH was “collapsed”.
`CC[C@@H](CO)NCCN[C@@H](CC)CO` [compound 2, ethambutol]: the “Mt MIC” value in the assay on M. tuberculosis [11] was 2 µg/mL. Further, in the assay with M. smegmatis, the “Ms MIC” value was 1 µg/mL.
With `CC(C)=CCC/C(C)=C/CNCCOC1C2CC3CC(C2)CC1C3` (stereo not drawn) [compound 3], the MIC in the assay on M. tuberculosis [1] (read-out: Mt MIC) is 0.02 to 0.05 µg/mL; in the assay on M. tuberculosis [1] (setting [13]), 0.06 to 0.15 µM; in assay [2], roughly 8 µg/mL (≈ 24.1 µM). For the same molecule, the half-maximal inhibitory concentration (IC50) with B. subtilis was 16 µg/mL (≈ 48.3 µM); in the assay on E. coli it was 2.8 µg/mL (≈ 8.45 µM); in the assay with S. cerevisiae (Saccharomyces cerevisiae, read-out: Sc IC50) it was 1.8 µg/mL (≈ 5.43 µM); in the assay on C. albicans it was 12 µg/mL (≈ 36.2 µM); with MCF-7, 10 µg/mL (≈ 30.2 µM). The activity on SaCrtM (SaCrtM, weak activity) was roughly 100 µM; on human SQS (human SQS, weak activity), roughly 100 µM. Besides, the “effect on ATP synthesis” value in assay [12] is recorded as “inhibition of ATP synthesis”.

As usually defined, the IC50 is the midpoint of a concentration-inhibition curve.
